pIC50: −log10 of the molar value. Calls of active or inactive are those of the source. The calls are words filed in the database; no cut-off is given here.
Legend:
[1] = Inhibition of Dengue virus recombinant […] RNA dependent RNA polymerase using […] by SPA
Procedure, shortened: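 Purified recombinant dengue 2 NS5 polymerase at 50 nM, preincubated 1 h at room temperature with compound over a range of concentrations and annealed poly(C)/biotin-oligo G template. Buffer: 50 mM Tris-HCl pH 7.0, 10 mM KCl, 2 mM MgCl2, 2 mM MnCl2, 1 mM β-mercaptoethanol, 0.05% CHAPS. Stopped with EDTA and streptavidin SPA beads, then scintillation counting. Duplicates, average of at least two experiments.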

DNA polymerase beta = DNA polymerase beta (Homo sapiens, UniProt P06746); test: Inhibition of human DNA polymerase beta
[2] = Inhibition of HCV RNA dependent RNA polymerase; set-up: species or system Hepacivirus hominis
[3] = target: T1, DNA polymerase alpha catalytic subunit (Homo sapiens, UniProt P09884); test: Inhibition of human DNA polymerase alpha
T1 sequence (P09884 whole entry): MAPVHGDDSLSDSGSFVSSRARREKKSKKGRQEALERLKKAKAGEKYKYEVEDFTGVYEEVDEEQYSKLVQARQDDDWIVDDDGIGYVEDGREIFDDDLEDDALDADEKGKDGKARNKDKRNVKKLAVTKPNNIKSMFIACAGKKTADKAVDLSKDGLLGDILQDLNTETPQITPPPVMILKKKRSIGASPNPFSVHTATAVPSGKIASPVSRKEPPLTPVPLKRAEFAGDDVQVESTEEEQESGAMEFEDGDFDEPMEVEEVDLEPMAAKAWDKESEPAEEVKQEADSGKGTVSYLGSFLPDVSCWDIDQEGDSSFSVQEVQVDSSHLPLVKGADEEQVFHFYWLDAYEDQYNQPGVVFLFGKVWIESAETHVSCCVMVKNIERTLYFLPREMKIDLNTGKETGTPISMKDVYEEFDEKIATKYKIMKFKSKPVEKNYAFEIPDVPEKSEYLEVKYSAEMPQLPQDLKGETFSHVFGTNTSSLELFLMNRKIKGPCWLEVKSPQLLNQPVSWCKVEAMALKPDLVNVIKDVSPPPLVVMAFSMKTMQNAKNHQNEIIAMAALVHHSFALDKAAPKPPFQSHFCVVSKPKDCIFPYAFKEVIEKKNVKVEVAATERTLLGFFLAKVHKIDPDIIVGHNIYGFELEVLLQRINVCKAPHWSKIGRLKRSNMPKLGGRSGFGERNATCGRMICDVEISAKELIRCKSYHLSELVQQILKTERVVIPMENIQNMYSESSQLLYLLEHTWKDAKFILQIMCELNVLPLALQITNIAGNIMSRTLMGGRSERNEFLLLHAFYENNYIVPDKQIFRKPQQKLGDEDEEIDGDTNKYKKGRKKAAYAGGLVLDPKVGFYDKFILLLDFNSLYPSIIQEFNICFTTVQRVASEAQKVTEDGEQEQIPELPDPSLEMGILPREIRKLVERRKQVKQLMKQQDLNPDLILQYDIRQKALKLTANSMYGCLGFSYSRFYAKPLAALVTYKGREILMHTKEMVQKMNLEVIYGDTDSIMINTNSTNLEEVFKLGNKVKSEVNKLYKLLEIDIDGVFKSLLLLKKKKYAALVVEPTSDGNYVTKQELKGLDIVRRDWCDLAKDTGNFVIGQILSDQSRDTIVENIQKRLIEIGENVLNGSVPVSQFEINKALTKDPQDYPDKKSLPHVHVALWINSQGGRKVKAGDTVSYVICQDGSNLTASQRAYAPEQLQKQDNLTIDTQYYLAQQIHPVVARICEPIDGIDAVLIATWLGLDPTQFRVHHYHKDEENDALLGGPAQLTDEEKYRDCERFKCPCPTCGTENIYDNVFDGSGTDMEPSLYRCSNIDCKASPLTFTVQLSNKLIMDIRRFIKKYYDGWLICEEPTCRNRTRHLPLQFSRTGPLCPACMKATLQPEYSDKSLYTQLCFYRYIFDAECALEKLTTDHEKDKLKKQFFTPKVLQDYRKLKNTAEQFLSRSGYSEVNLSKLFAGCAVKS

Dengue virus = test: Irreversible inhibition of Dengue virus recombinant […] RNA dependent RNA polymerase under ultraviolet light irradiation

Compound | pIC50 [1] | also measured
O=C(O)c1ccccc1NS(=O)(=O)c1cccc(-c2cnn(CCN3CCOCC3)c2)c1 | < 4.70 | 
Cn1cc(-c2cccc(S(=O)(=O)Nc3ccccc3C(=O)O)c2)cn1 | < 4.70 | 
COc1cc(NS(=O)(=O)c2cccc(-c3cnn(Cc4ccccc4)c3)c2)c(C(=O)O)cc1OC | < 4.70 | 
CC(C)CCn1cc(-c2cccc(S(=O)(=O)Nc3ccccc3C(=O)O)c2)cn1 | 5.17 | 
NC(=O)c1ccccc1NS(=O)(=O)c1cccc(-c2cnn(Cc3ccccc3)c2)c1 | < 4.70 | 
O=C(O)c1cc(Cl)ccc1NS(=O)(=O)c1cccc(-c2cnn(Cc3ccccc3)c2)c1 | 5.59 | 
COC(=O)c1ccccc1NS(=O)(=O)c1cccc(-c2cnn(Cc3ccccc3)c2)c1 | < 4.70 | 
O=C(O)c1ccc(Cl)cc1NS(=O)(=O)c1cccc(-c2cnn(Cc3ccccc3)c2)c1 | 6.11 | 
O=C(O)c1cccc(NS(=O)(=O)c2cccc(-c3cnn(Cc4ccccc4)c3)c2)c1 | < 4.70 | 
O=C(O)c1ccccc1NS(=O)(=O)c1cccc(-c2cnn(Cc3ccccc3)c2)c1 | 6.15 | pIC50 (DNA polymerase beta): < 4.70; pIC50 [2]: < 4.70; pIC50 [3]: < 4.70
O=S(=O)(Nc1ccccc1)c1cccc(-c2cnn(Cc3ccccc3)c2)c1 | < 4.70 | 
COc1ccc(C(=O)O)c(NS(=O)(=O)c2cccc(-c3cnn(Cc4ccccc4)c3)c2)c1 | 5.00 | 
O=C(Nc1cccc(Cn2cc(-c3cccc(S(=O)(=O)Nc4ccccc4C(=O)O)c3)cn2)c1)c1ccc(C(=O)c2ccccc2)cc1 | 5.82 | Activity (Dengue virus): Active
O=C(O)c1ccc(NS(=O)(=O)c2cccc(-c3cnn(Cc4ccccc4)c3)c2)cc1 | < 4.70 | 
O=C(O)c1ccccc1NS(=O)(=O)c1cccc(-c2cn[nH]c2)c1 | < 4.70 | 
CC1=NN(c2cccc(S(=O)(=O)Nc3ccccc3C(=O)O)c2)C(=O)C1 | 5.14 | 
CC(C)Cn1cc(-c2cccc(S(=O)(=O)Nc3ccccc3C(=O)O)c2)cn1 | < 4.70 | 
O=C(O)c1ccccc1NS(=O)(=O)c1cccc(-c2cnn(Cc3ccc4ccccc4c3)c2)c1 | 6.43 | 
O=C(O)c1ccc(F)cc1NS(=O)(=O)c1cccc(-c2cnn(Cc3ccccc3)c2)c1 | 6.43 | pIC50 (DNA polymerase beta): < 4.70; pIC50 [2]: < 4.70; pIC50 [3]: < 4.70
O=C(O)c1c(Cl)cccc1NS(=O)(=O)c1cccc(-c2cnn(Cc3ccccc3)c2)c1 | < 4.70 | 
O=C(O)c1ccc(F)cc1NS(=O)(=O)c1cccc(-c2cnn(Cc3ccc4ccccc4c3)c2)c1 | 6.59 | pIC50 (DNA polymerase beta): < 4.70; pIC50 [2]: < 4.70; pIC50 [3]: < 4.70
O=C(O)c1cccc(Cl)c1NS(=O)(=O)c1cccc(-c2cnn(Cc3ccccc3)c2)c1 | 4.74 | 
